In one test the test system is A549. The experiment in a line: Antiproliferative activity against human A549 cells after 12 hrs by MTT assay. Format: functional, cell-based. The following applies: A549, 12 h. In outline:
(§1)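 MTT assay. Cells grown as monolayers in DMEM with 10% FBS, 2 mM glutamine and penicillin/streptomycin at 37 °C, 5% CO2. Seeded at 1×10^4 cells/well and held 12 h before serial compound dilutions were added. Final DMSO was under 1% (v/v). MTT (2 mg/ml) was present for the last 1.5 h; the formazan was dissolved in DMSO and read at 570 nm. IC50 interpolated from dose-response curves; mean ± sem of four to six experiments.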
For orientation: Formazan colour is commonly taken as a measure of viable cells.

The test system of the next test is PC-3. Nature of the test: Antiproliferative activity against human PC3 cells after 12 hrs by MTT assay. The following applies: PC-3, 12 h. In kind it is functional, cell-based. Put shortly: as §1
Test [1] can be described thus: Antiproliferative activity against human SKHep cells after 12 hrs by MTT assay. In kind it is functional, cell-based. In outline:
as §1

Test [2] can be described thus: Antiproliferative activity against human BT-483 cells after 12 hrs by MTT assay. The following applies: BT-483, 12 h. In kind it is functional, cell-based. Put shortly: as §1
Test [3] concerns HeLa. The experiment in a line: Antiproliferative activity against human HeLa cells after 12 hrs by MTT assay. Format: functional, cell-based. In outline:
as §1

For test [4], the system named is HeLa. Nature of the test: Cell cycle arrest in human HeLa cells assessed as accumulation at G1 phase at 20 uM after 24 hrs using propidium iodide staining by FACS analysis. Format: functional, cell-based. Background: Flow cytometry measures light scatter and fluorescence of single cells or particles in a stream.
For test [5], the system named is HeLa. The experiment in a line: Antiproliferative activity against human HeLa cells at 10 uM after 30 hrs by MTT assay. In kind it is functional. Put shortly:
(§2)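 HeLa cells at 10^4 cells/well were given the compound at 1.0, 3.0 or 10 μM, alongside an untreated control and a 0.1% DMSO control. Proliferation was followed by MTT at several time points over a 30 h period.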

The subject of test [6] is HeLa. Nature of the test: Antiproliferative activity against human HeLa cells assessed as DNA fragmentation at 5 uM after 24 hrs using […] DAPI staining by fluorescence microscopy. In kind it is functional, cell-based. Put shortly: (§3)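 HeLa cells grown on cover glasses were treated 24 h with 5 or 10 μM compound, with untreated and 0.5% DMSO controls. They were fixed in 4% paraformaldehyde, glycine-washed and permeabilized with 2% FBS/0.4% Triton X-100. Nuclei were stained with DAPI (0.1 μg/ml) for 5 min in the dark, and DNA fragmentation was examined by fluorescence microscopy.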

Test [7] deals with HeLa. Nature of the test: Antiproliferative activity against human HeLa cells at 3 uM after 30 hrs by MTT assay. Format: functional. Put shortly:
as §2

In test [8] the test system is HeLa. The experiment in a line: Cell cycle arrest in human HeLa cells assessed as accumulation at sub-G1 phase after 24 hrs using propidium iodide staining by FACS analysis. In kind it is functional, cell-based. Put shortly: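 HeLa cells were treated 24 h with compound at 5 or 20 μM, with a 0.5% DMSO control and untreated blank. Cells were harvested, rinsed in PBS and fixed in 80% ethanol at −20 °C. They were stained with propidium iodide and analysed by flow cytometry. The sub-diploid (apoptotic) population is expressed as a percentage of all cells.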

For test [9], the system named is HeLa. The experiment in a line: Antiproliferative activity against human HeLa cells assessed as DNA fragmentation at 10 uM after 24 hrs using […] DAPI staining by fluorescence microscopy. In kind it is functional, cell-based. Put shortly: as §3
For test [10], the system named is HeLa. The experiment in a line: Antiproliferative activity against human HeLa cells assessed as morphological changes at 10 uM after 24 hrs using DAPI staining by fluorescence microscopy. In kind it is functional, cell-based. In outline:
(§4)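 HeLa cells were exposed 24 h to 5, 10 or 20 μM compound, with untreated and DMSO controls. Morphology (cell rounding, detachment from substratum) was examined.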

Test [11] concerns HeLa. The experiment in a line: Antiproliferative activity against human HeLa cells assessed as morphological changes at 20 uM after 24 hrs using DAPI staining by fluorescence microscopy. In kind it is functional, cell-based. Put shortly: as §4
For test [12], the system named is HeLa. The experiment in a line: Antiproliferative activity against human HeLa cells assessed as morphological changes at 5 uM after 24 hrs using DAPI staining by fluorescence microscopy. In kind it is functional, cell-based. Put shortly:
as §4

SMILES strings stand for the structures. The source made the active and inactive calls. The rule behind the calls is not given here. Bounds are passed on as bounds.

The source of these data is ChEMBL document CHEMBL1158400, “Synthesis of 2-styrylchromones as a novel class of antiproliferative agents targeting carcinoma cells” (Eur J Med Chem, 2009).

On to `COc1cc(/C=C/c2cc(=O)c3c(OC)cc(OC)cc3o2)cc(OC)c1`, for which the IC50 in the test with A549 is 15.6 µM; with PC-3, over 40 µM; in [1], 23.7 µM; in test [2] (read-out: IC50) it was 16.6 µM; in [2] (read-out: pIC50 (converted)), 16.6 µM; with HeLa [3], 16.7 µM.

`COc1cccc2oc(/C=C/c3ccc(OC(F)(F)F)cc3)cc(=O)c12`: the IC50 with A549 was over 40 µM; in the test with PC-3, over 40 µM; in test [1], 21 µM; in test [2] (read-out: IC50), 18.2 µM; in test [2] (read-out: pIC50 (converted)), 18.2 µM; in the test with HeLa [3], 9.1 µM.

Take `COc1ccc2oc(/C=C/c3ccc(OC(F)(F)F)cc3)cc(=O)c2c1`: the IC50 is over 40 µM with A549; over 40 µM in the test on PC-3; over 40 µM in test [1]; over 40 µM in [2] (read-out: IC50); 9 µM with HeLa [3].

With `COc1cc(OC)c2c(=O)cc(/C=C/c3ccncc3)oc2c1`, the IC50 is over 40 µM in the test with A549; over 40 µM in the test on PC-3; over 40 µM in test [1]; 25.2 µM in [2] (read-out: IC50); 25.1 µM in test [2] (read-out: pIC50 (converted)); 18.8 µM in the test with HeLa [3].

Regarding `COc1cc(OC)c2c(=O)cc(/C=C/c3ccc(F)cc3)oc2c1`, the IC50 was 18.6 µM with A549; over 40 µM in the test on PC-3; 29.2 µM in test [1]; 19.9 µM in test [2] (read-out: IC50); 20 µM in test [2] (read-out: pIC50 (converted)); 14.2 µM in the test on HeLa [3].

`COc1cc(OC)c2c(=O)cc(/C=C/c3ccc(Br)cc3)oc2c1`: the IC50 with A549 is over 40 µM; in the test with PC-3, over 40 µM; in test [1], over 40 µM; in test [2] (read-out: IC50), over 40 µM; in test [2] (read-out: pIC50 (converted)), 60.3 µM; in the test with HeLa [3], over 40 µM.

In the case of `COc1ccc2c(=O)cc(/C=C/c3ccc(OC(F)(F)F)cc3)oc2c1`, the IC50 with A549 is over 40 µM; with PC-3, over 40 µM; in test [1], over 40 µM; in test [2] (read-out: IC50) it was 20.1 µM; in test [2] (read-out: pIC50 (converted)) it was 20 µM; with HeLa [3], 9.9 µM.

As to `COc1cc(OC)c2c(=O)cc(/C=C/c3ccc([N+](=O)[O-])cc3)oc2c1`, the IC50 in the test with A549 is 19.7 µM; in the test with PC-3 it was over 40 µM; in test [1], 22 µM; in test [2] (read-out: IC50), 25.5 µM; in test [2] (read-out: pIC50 (converted)), 25.5 µM; with HeLa [3] it was 9.6 µM.

With `COc1cc(OC)c2c(=O)cc(/C=C/c3ccccc3)oc2c1`, the IC50 is 21.5 µM in the test on A549; over 40 µM with PC-3; 26 µM in test [1]; over 40 µM in test [2] (read-out: IC50); 10.1 µM with HeLa [3]. Also, in the test on HeLa [4], the outcome was Active.

For the compound `COc1ccc(/C=C/c2cc(=O)c3c(OC)cc(OC)cc3o2)cc1`, the IC50 is over 40 µM in the test with A549; over 40 µM in the test with PC-3; over 40 µM in test [1]; 29.6 µM in [2] (read-out: IC50); 29.5 µM in [2] (read-out: pIC50 (converted)); 17.8 µM in the test on HeLa [3].

`COc1cc(OC)c2c(=O)cc(/C=C/c3ccc(Cl)cc3)oc2c1`: the IC50 in the test with A549 was over 40 µM; in the test on PC-3, over 40 µM; in test [1], 26.9 µM; in test [2] (read-out: IC50), 26.1 µM; in test [2] (read-out: pIC50 (converted)), 26.3 µM; in the test on HeLa [3], 14.2 µM.

For the compound `COc1ccc2c(=O)cc(/C=C/c3ccc(OC(F)(F)F)cc3)oc2c1OC`, the IC50 with A549 is over 40 µM; in the test on PC-3, over 40 µM; in test [1], 12.4 µM; in [2] (read-out: IC50), 30.9 µM; in [2] (read-out: pIC50 (converted)), 30.9 µM; in the test with HeLa [3], 4.9 µM. Also, the Activity in the test with HeLa [5] is 60%; with HeLa [7] it was 15%; with HeLa [8], “Dose-dependent effect”. Further, in the test on HeLa [6], the result was inactive. For the same compound, the outcome in the test with HeLa [9], with HeLa [10], with HeLa [11] and with HeLa [12] was Active.

`COc1cc(OC)c2c(=O)cc(/C=C/c3ccc(C(F)(F)F)cc3)oc2c1`: the IC50 in the test with A549 was over 40 µM; with PC-3 it was over 40 µM; in test [1], 20.6 µM; in test [2] (read-out: IC50) it was over 40 µM; in test [2] (read-out: pIC50 (converted)) it was 60.3 µM; with HeLa [3], 19 µM. The outcome with HeLa [4] was Active.

With `COc1cc(OC)c2c(=O)cc(/C=C/c3ccc(OCC4CC4)cc3)oc2c1`, the IC50 in the test on A549 is 20.9 µM; in the test on PC-3, over 40 µM; in [1] it was 22.1 µM; in test [2] (read-out: IC50), 16.6 µM; in test [2] (read-out: pIC50 (converted)) it was 16.6 µM; in the test with HeLa [3], 10.9 µM.

With `COc1cc(OC)c2c(=O)cc(/C=C/c3ccc4c(c3)OCO4)oc2c1`, the IC50 is over 40 µM in the test with A549; over 40 µM in the test with PC-3; 23.7 µM in test [1]; 29.3 µM in test [2] (read-out: IC50); 29.5 µM in test [2] (read-out: pIC50 (converted)); 16.4 µM in the test with HeLa [3].

In the case of `COc1cc(OC)c2c(=O)cc(/C=C/c3ccc(OC(F)(F)F)cc3)oc2c1`, the IC50 was 24.2 µM in the test with A549; over 40 µM in the test on PC-3; 12.5 µM in [1]; 26.6 µM in [2] (read-out: IC50); 26.3 µM in test [2] (read-out: pIC50 (converted)); over 40 µM with HeLa [3].
